Data taken from ChEMBL document CHEMBL2429861, “Chemopreventive and antioxidant activity of 6-substituted imidazo[2,1-b]thiazoles” (Eur J Med Chem, 2013).

What was measured:
[1] = Half life in human liver microsomes at 1 uM after 1 to 60 mins by UHPLC-MS/MS analysis; assay type: ADME, Microsome
[2] = Relative antioxidant activity assessed as resorcinol equivalents of hydroperoxyl scavenging activity at acidic pH by BR oscillating reaction method; assay type: ADME
Summary of the method: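 Briggs–Rauscher oscillating reaction: hydrogen peroxide, acidic iodate, malonic acid and Mn(II) catalyst at about pH 2, with hydroperoxyl radicals as the key intermediates.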

[3] = molecular target: NAD(P)H dehydrogenase [quinone] 1 (Mus musculus) (UniProt Q64669); assay: Induction of quinone reductase-1 activity in mouse Hepa-1c1c7 cells assessed as concentration required to double induction activity by MTT assay; assay type: cell-based
Summary of the method: (§1)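 Hepa 1c1c7 murine hepatoma cells incubated with compounds at […]. Cells were permeabilized with digitonin and QR1 activity measured by MTT reduction to formazan at 595 nm, with a parallel crystal violet protein assay. IR is specific activity versus DMSO control; CD is the concentration doubling activity, determined only where IR >2. Two independent experiments in triplicate.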

[4] = molecular target: NAD(P)H dehydrogenase [quinone] 1 (Mus musculus) (UniProt Q64669); assay: Induction of quinone reductase-1 activity in mouse Hepa-1c1c7 cells expressing TAOc1BPrcI mutant assessed as induction ratio at 50 uM by MTT assay relative to DMSO control; assay type: cell-based
[5] = molecular target: T1, Nitric oxide synthase, inducible (Mus musculus) (UniProt P29477); assay: (§2) Inhibition of iNOS-mediated NO production in mouse RAW264.7 cells by Griess assay; assay type: cell-based
T1 sequence (whole entry): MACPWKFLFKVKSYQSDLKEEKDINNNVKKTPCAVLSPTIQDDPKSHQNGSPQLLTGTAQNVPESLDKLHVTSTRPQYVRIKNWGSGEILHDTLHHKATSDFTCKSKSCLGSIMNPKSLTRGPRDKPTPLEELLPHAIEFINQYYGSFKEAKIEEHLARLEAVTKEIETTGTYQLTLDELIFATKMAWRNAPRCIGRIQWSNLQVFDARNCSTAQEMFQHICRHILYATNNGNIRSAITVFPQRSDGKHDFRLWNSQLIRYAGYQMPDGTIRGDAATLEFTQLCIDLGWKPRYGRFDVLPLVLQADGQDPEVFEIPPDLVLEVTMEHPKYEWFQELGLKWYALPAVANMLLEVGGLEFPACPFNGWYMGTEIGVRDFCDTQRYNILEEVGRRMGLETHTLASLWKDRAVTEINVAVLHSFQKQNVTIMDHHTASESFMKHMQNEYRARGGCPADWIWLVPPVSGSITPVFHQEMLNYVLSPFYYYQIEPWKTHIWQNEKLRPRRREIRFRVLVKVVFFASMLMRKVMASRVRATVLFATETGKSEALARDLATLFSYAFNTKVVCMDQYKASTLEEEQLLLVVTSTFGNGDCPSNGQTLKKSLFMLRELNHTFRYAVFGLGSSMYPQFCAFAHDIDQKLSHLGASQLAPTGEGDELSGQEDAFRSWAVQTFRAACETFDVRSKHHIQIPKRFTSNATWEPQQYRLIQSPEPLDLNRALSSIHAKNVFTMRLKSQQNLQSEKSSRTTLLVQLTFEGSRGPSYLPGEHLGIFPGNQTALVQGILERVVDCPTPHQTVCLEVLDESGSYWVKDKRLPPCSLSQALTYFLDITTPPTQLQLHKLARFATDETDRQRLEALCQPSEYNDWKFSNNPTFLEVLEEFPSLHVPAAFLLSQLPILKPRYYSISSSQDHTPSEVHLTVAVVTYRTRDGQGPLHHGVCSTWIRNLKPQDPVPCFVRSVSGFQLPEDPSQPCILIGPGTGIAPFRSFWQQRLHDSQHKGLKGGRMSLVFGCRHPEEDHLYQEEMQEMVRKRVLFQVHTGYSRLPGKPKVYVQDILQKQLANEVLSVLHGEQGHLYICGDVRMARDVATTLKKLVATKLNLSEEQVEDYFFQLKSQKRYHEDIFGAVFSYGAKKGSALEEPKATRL
Summary of the method: (§3)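 RAW 264.7 cells, 1×10^5 per well, held 24 h at 37 °C under 5% CO2. Nitrite in the medium was measured with Griess reagent (sulfanilamide/N-(1-naphthyl)ethylenediamine in H3PO4) at 540 nm against a sodium nitrite standard curve.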

[6] = molecular target: T2, Nitric oxide synthase, inducible (Mus musculus, UniProt P29477); assay: as §2; assay type: cell-based; summary of the method: as §3
T2 sequence (P29477 whole entry): T1 sequence (whole entry)

[7] = Cytotoxicity against human HEK293 cells assessed as cell survival at 50 uM; assay type: cell-based; conditions: read-out: Survival
Liver microsomes [8] = assay: Drug metabolism in human liver microsomes assessed as monooxygenated metabolite by UHPLC-MS/MS analysis; assay type: ADME, Microsome
Summary of the method: (§4)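 Microsomal incubations as for stability (1 mg/mL human liver microsomes, NADPH, 37 °C). Metabolites analysed by UHPLC-MS/MS with a 4.5 min gradient at 0.2 mL/min, recording product ion scans over m/z 100–300.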

[9] = molecular target: NAD(P)H dehydrogenase [quinone] 1 (Mus musculus) (UniProt Q64669); assay: Induction of quinone reductase-1 activity in mouse Hepa-1c1c7 cells expressing BPrc1 mutant assessed as induction ratio at 50 uM by MTT assay relative to DMSO control; assay type: cell-based
HEK293 [10] = assay: Cytotoxicity against human HEK293 cells assessed as reduction in cell survival; assay type: cell-based
Summary of the method: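 Same 293/NFkB-Luc cells under the NFkB assay conditions; cytotoxic IC50 taken as the concentration giving 50% cell survival.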

[11] = Cytotoxicity against mouse RAW264.7 cells assessed as cell survival at 50 uM after 15 mins by SRB assay; assay type: cell-based; conditions: read-out: Survival
Summary of the method: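 RAW 264.7 cells were seeded at 1×10^5 per well and held 24 h at 37 °C in 5% CO2. They were then pretreated 15 min with serially diluted compound, followed by LPS (or no LPS) for a further 20 h. Medium was taken for the Griess assay, and cells were fixed with 10% TCA and stained with 0.4% SRB in 1% acetic acid. Bound dye was dissolved in 10 mM Tris and read at 515 nm. Survival is relative to LPS-treated control; two experiments in duplicate.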

Aromatase [12] = molecular target: T3, Aromatase (Homo sapiens, UniProt P11511); assay: Inhibition of aromatase (unknown origin) using dibenzylfluorscein as substrate incubated with NADP+ for 10 mins prior to substrate addition measured after 30 mins by fluorescence assay
T3 sequence (P11511 whole entry): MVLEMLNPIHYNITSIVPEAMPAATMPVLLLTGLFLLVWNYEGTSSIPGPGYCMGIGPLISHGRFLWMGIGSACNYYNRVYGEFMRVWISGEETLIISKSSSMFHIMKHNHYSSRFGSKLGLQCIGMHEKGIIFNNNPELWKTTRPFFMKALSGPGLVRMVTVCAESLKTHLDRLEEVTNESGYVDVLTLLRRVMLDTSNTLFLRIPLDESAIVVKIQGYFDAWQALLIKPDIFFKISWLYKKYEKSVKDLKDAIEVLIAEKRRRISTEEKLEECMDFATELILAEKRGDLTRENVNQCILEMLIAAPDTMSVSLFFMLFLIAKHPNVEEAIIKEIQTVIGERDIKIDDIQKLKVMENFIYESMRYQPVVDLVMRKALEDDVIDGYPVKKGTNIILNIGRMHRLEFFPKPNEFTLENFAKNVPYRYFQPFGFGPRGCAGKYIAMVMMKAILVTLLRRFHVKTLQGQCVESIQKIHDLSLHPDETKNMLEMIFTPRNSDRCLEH

[13] = Inhibition of TNFalpha-induced nuclear factor-kappa-B activation in human HEK293 cells at by luciferase reporter gene assay; assay type: cell-based
Summary of the method: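 Stably transfected 293/NFkB-Luc cells seeded at 20 × 10^3 per well in DMEM with 10% FBS, penicillin/streptomycin and 2 mM L-glutamine for 48 h. Medium was then replaced and cells were given compounds in DMSO plus TNF-α 2 ng/mL (0.14 nM) for 6 h. Cells were lysed and luciferase luminescence read; IC50 is the concentration halving TNF-α-activated activity; […]. Mean ± SD of two experiments in duplicate.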

Aromatase [14] = molecular target: T3, Aromatase; assay: Inhibition of aromatase (unknown origin) using dibenzylfluorscein as substrate incubated with NADP+ for 10 mins prior to substrate addition at 50 uM measured after 30 mins by fluorescence assay; conditions: 0.5 h
Summary of the method: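 Compounds preincubated 10 min at 37 °C with an NADPH-regenerating system (2.6 mM NADP+, 7.6 mM glucose 6-phosphate, 0.8 U/mL G6PDH, 13.9 mM MgCl2, 1 mg/mL albumin; 50 mM K phosphate, pH 7.4). CYP19 enzyme with […] was added for 30 min at 37 °C. The reaction was stopped with 2 N NaOH and held 24 h at 37 °C, then fluorescence read at ex 485/em 530 nm.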

[15] = molecular target: T1, Nitric oxide synthase, inducible (Mus musculus); assay: Inhibition of iNOS-mediated NO production in mouse RAW264.7 cells at 50 uM by Griess assay; assay type: cell-based
[16] = molecular target: NAD(P)H dehydrogenase [quinone] 1 (Mus musculus) (UniProt Q64669); assay: Induction of quinone reductase-1 activity in mouse Hepa-1c1c7 cells assessed as induction ratio at 50 uM by MTT assay relative to DMSO-treated control; assay type: cell-based; summary of the method: as §1
[17] = tested on: Radical scavenging activity; assay: Antioxidant activity in non-aqueous medium assessed as trolox equivalents of DPPH radical scavenging activity by spectrophotometry; assay type: functional
Summary of the method: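 DPPH radical decolorization by hydrogen-donating scavengers in MeOH or EtOH. Some values could not be determined where the compound's solution colour resembled the DPPH reagent, or where % inhibition versus concentration was not linear.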

[18] = Antioxidant activity assessed as trolox equivalents of ABTS radical scavenging activity at pH 7.4 by spectrophotometry; assay type: functional
Summary of the method: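 TEAC run at pH 7.4; activity reported as mM equivalents of Trolox.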

HEK293 [19] = assay: Inhibition of TNFalpha-induced nuclear factor-kappa-B activation in human HEK293 cells at 50 uM by luciferase reporter gene assay; assay type: cell-based
RAW264.7 = assay: Cytotoxicity against mouse RAW264.7 cells assessed as cell survival after 20 hrs by SRB assay; conditions: for inhibition (INH): mouse, raw264.7, 20 h
Liver microsomes [20] = assay: Drug metabolism in human liver microsomes assessed as monooxygenated metabolite after 1.9 mins by UHPLC-MS/MS analysis; assay type: ADME, Microsome; conditions: 114 s; summary of the method: as §4

Sequence of NAD(P)H dehydrogenase [quinone] 1 (Mus musculus) (Q64669 whole entry): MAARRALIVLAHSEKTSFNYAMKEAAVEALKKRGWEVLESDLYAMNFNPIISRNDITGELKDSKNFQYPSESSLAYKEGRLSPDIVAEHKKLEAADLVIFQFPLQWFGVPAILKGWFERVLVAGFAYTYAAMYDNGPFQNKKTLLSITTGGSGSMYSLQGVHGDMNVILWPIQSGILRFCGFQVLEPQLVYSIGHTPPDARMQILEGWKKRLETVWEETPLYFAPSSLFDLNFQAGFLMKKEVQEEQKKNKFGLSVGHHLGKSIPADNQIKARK

`CC(C)NCC(O)COc1cccc2ccccc12` (stereo unspecified) [PROPRANOLOL] showed a half-life at 1 µM [1] of 20.8 min.

Work on `Oc1cc(O)c2c(c1)O[C@@H](c1ccc(O)c(O)c1)[C@H](O)C2` [(-)-CATECHIN] yielded an Activity [2] of 2.2 µM.

In the case of `O=c1c(-c2ccc(O)cc2)coc2c([C@@H]3O[C@H](CO)[C@@H](O)[C@H](O)[C@H]3O)c(O)ccc12` [PUERARIN], the Activity [2] is reported as 0.192 µM.

For `Cc1cn2cc(-c3ccc(O)c(O)c3O)nc2s1`, the CD [3] was 24.6 µM, the Ratio [4] was 0.2 and the inhibition [5] was “Dose-dependent effect”. For the same compound, the IC50 [6] was 6.8 µM, the viability at 50 µM [7] was 34.3% and the Drug metabolism (Liver microsomes [8]) was “Active”. The Ratio [9] was 1.2, the IC50 (HEK293 [10]) was 21.2 µM and the viability at 0.25 h, 50 µM [11] was 52.3%. It also gave an IC50 (Aromatase [12]) of 3.2 µM, an IC50 [13] of 0.53 µM and an Activity [2] of 0.14 µM. The inhibition at 50 µM (Aromatase [14]) was 99.6%, the inhibition [15] was 98.8% and the Ratio [16] was 2.03. The half-life at 1 µM [1] was 11.2 min, the Activity [17] was 1.38 µM and the Activity [18] was 3.06 µM. For the same compound, the inhibition (HEK293 [19]) was 97.5% and the “inhibition (INH)” value (RAW264.7) was “Dose-dependent effect”.

For `O=c1c(O)c(-c2ccc(O)c(O)c2)oc2cc(O)cc(O)c12`, the Activity [18] was 3.1 µM.

In the case of `Cc1ccc(S(=O)(=O)N[C@@H](Cc2ccccc2)C(=O)CCl)cc1` [TPCK], the IC50 [13] is reported as 3.8 µM.

In the case of `Oc1ccc(O)c(-c2cn3ccsc3n2)c1`, the CD [3] is reported as 12.1 µM, the Ratio [4] is reported as 0.3 and the inhibition [5] is reported as “Dose-dependent effect”. For the same compound, the IC50 [6] was 6.4 µM, the viability at 50 µM [7] was 43.6% and the Ratio [9] was 0.9. The IC50 (HEK293 [10]) was 46.5 µM, the viability at 0.25 h, 50 µM [11] was 48.2% and the IC50 (Aromatase [12]) was 2.6 µM. For the same compound, the Drug metabolism (Liver microsomes [20]) was “Active”, the IC50 [13] was 2.24 µM and the Activity [2] was 1.032 µM. The inhibition at 50 µM (Aromatase [14]) was 98.6%, the inhibition [15] was 97.7% and the Ratio [16] was 3.8. The half-life at 1 µM [1] was 5.9 min, the Activity [17] was 0.71 µM and the Activity [18] was 1.29 µM. The inhibition (HEK293 [19]) was 91%, the IC50 (RAW264.7; Mus musculus, RAW264.7, 20 h) was 11.6 µM and the “inhibition (INH)” value (RAW264.7) was “Dose-dependent effect”.
